Source: PubChem BioAssay (Johns Hopkins Ion Channel Center)
The list is not random: actives were taken first. Their share in the collection is about 3.5%.
MrgX1 PAM – positive allosteric modulators of MrgX1, primary screen, HEK293 cells, Fluo-4 calcium flux; FDSS; stronger effect = higher value; 0.63% of 310,000 active; B-score at 10 µM;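 active = plate-corrected calcium response at least 3 library SD above typical, normal starting fluorescence, not activating the receptor alone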;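 note: compound read alongside a low EC10 to EC30 dose of BAM8-22 agonist; peak minus trough fluorescence over baseline measured at the second addition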
Target sequence (Q96LB2 whole entry, looked up): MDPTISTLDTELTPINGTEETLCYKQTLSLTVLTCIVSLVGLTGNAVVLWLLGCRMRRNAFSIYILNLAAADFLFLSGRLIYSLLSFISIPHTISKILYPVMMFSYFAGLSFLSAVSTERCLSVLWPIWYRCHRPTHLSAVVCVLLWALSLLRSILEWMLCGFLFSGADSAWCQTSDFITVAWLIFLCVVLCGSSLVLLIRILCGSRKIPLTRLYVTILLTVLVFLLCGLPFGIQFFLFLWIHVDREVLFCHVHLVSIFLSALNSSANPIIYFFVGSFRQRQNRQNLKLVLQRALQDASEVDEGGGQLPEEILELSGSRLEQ
MrgX1 agonist – agonists of human MrgX1 receptor, primary screen, HEK293 cells, Fluo-4 calcium flux | B-score at 10 µM | Fluo-4 calcium fluorescence, agonist mode; stronger effect = higher value | 0.44% of 310,000 active;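 active = calcium response B-score plate-corrected fluorescence ratio at least 3 library SD, with starting fluorescence B-score inside 5 SD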
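Assay system: MrgX1-expressing HEK293 cells / Amount: fifteen thousand cells per well / Doses: test compound in the initial addition of three / Timing: cells plated overnight, dye loaded 0.5 h 37 °C, 0.5 h room temperature / Technique: kinetic calcium dye fluorescence, Fluo-4 NW / Control set: positive and negative controls per plate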
RGS4 inh – RGS4 inhibitors, primary screen, cell-based, HEK293 M3R inducible RGS4, calcium flux | B-score at 10 µM | AID 463165, 2010 | Fluo-4 calcium flux; stronger effect = higher value; triggered by carbachol at its EC20 | 0.45% of 310,000 active | Regulator of G-protein signaling 4 (Homo sapiens), P49798;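 active = B-score, a plate-corrected calcium signal, over three deviations above library mean, with baseline fluorescence within five deviations of library mean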;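 note: RGS4 expression induced by doxycycline in cells with stable M3 receptor; B-score is computed from the integrated fluorescence ratio over baseline after carbachol; higher B-score means a larger calcium signal and so more RGS4 inhibition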
Target sequence (P49798 whole entry, looked up): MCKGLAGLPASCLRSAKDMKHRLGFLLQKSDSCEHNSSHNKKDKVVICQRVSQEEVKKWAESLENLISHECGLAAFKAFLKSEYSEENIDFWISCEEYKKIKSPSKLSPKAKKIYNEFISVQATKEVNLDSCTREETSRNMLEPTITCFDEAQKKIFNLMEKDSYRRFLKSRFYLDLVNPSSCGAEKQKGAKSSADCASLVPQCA
RGS4 pot – RGS4 potentiators or activators, primary screen, cell-based, HEK293 M3R inducible RGS4, calcium flux; B-score at 10 µM; 0.92% of 310,000 active; carbachol calcium flux Fluo4; stronger effect = lower value;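 active = B-score of the integrated calcium signal more than 4 SD below the library mean, with starting fluorescence not abnormally high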;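 note: negative B-score means reduced calcium response which marks RGS4 activation or potentiation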
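Assay system: Inducible-RGS4 HEK293 cells carrying M3 receptor | Schedule: Compound preincubation 20 min at room temperature before agonist | Signal: Kinetic calcium fluorescence imaging with Fluo4-AM dye, 2 µM | Read-out basis: B score from integrated fluorescence ratio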
MrgX1 antagonist – antagonists of human MrgX1 receptor, primary screen, HEK293 cells, Fluo-4 calcium flux. Mas-related G-protein coupled receptor member X1 (Homo sapiens), Q96LB2. BAM8-22 antagonism; stronger effect = lower value. B-score at 10 µM. 1.3% of 310,000 active. AID 588676, 2011;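 active = calcium-response B-score plate-corrected more than 3 library SD below zero, starting fluorescence within 5 deviations, no agonist response on first addition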;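 note: peak minus trough fluorescence over baseline after final BAM8-22 challenge near maximal dose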
MrgX1 ant reconf – MrgX1 receptor antagonists, duplicate retest, confirmation, HEK293 cells, Fluo-4 calcium flux | BAM8-22 calcium flux; stronger effect = lower value | remaining BAM8-22 calcium response % of control (stronger effect = lower value), % at 10 µM | 19% of 2,300 active | shares compounds with MrgX1 antagonist | AID 602420, 2012;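 active = remaining agonist calcium response no higher than 100% minus 3 SD of agonist-only control wells, with starting fluorescence near control levels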;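 note: agonist BAM8-22 given at a near maximal EC90 to ECmax level; peak minus minimum fluorescence divided by baseline after agonist addition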
HEK293 Ca flux – nonspecific calcium signal in parental HEK293, confirmation, counter-screen for MrgX1 antagonist project, parental HEK293 cells, Fluo-4 calcium flux. 2% of 4,000 active. shares compounds with MrgX1 antagonist. AID 624111, 2012. Fluo-4 calcium fluorescence, FDSS. fluorescence ratio F(max-min)/F0 at 10 µM;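 active = duplicate-averaged calcium fluorescence ratio at least three times the standard deviation of buffer wells, a nonspecific response in parental cells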
HEK293 Ca counter – calcium response in parental HEK293 cells, primary screen, counter-screen for MrgX1 allosteric activator project, cell-based, Fluo-4 calcium flux, duplicate | AID 624114, 2012 | shares compounds with MrgX1 antagonist | Fluo-4 fluorescence ratio; stronger effect = higher value | 0.4% of 4,000 active | fluorescence ratio F(max-min)/F0 at 10 µM;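 active = calcium fluorescence ratio, averaged over duplicates, at least 3 SD of the buffer-well ratio, meaning a nonspecific response in receptor-free cells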;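 note: untransfected parental HEK293 lacking MrgX1 used as counterscreen for MrgX1 allosteric activators; fluorescence change taken during the second addition on a kinetic imager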
HEK293 Ca cntr2 – calcium response in parental HEK293 cells, primary screen, counter-screen for MrgX1 agonist project, cell-based, Fluo-4 calcium flux, duplicate, agonist mode. shares compounds with MrgX1 antagonist. Fluo-4 calcium fluorescence (FDSS); stronger effect = higher value. 8.7% of 4,000 active. fluorescence ratio F(max-min)/F0 at 10 µM;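 active = calcium fluorescence ratio at least three times the spread of buffer wells, meaning a non-specific response in parental cells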
Numbers stand for hits; – = inactive; · = not tested or not shown.

SMILES	MrgX1 PAM	MrgX1 agonist	RGS4 inh	RGS4 pot	MrgX1 antagonist	MrgX1 ant reconf	HEK293 Ca flux	HEK293 Ca counter	HEK293 Ca cntr2
COCCN(CCOC)S(=O)(=O)c1ccc(Cl)nc1	–	–	–	–	–	·	·	·	·
COC(=O)c1[nH]c2c(c1C)C(=O)CC(c1cccc(OC)c1)C2 (stereo not given)	–	–	–	–	–	·	·	·	·
COc1cccc(C(O)c2nc3ccccc3n2C(C)C)c1 (stereo not given)	–	–	–	–	-6.29	–	–	–	–
Cc1nnc(NC(=O)CSc2nnc(CCc3nc4ccccc4[nH]3)n2C)s1	–	–	–	–	-4.6	–	–	–	–
O=C(NCN1C(=O)C2C3C=CC(C3)C2C1=O)Nc1nncs1 (stereo not given)	–	–	–	–	-4.63	84.8%	–	–	–
CC(=O)Nc1ccc2c(c1)N(C(C)=O)c1ccccc1CC2	–	–	–	–	-4.7	82%	–	–	–
COc1ccccc1NC(=O)COc1cc(C)nc(C(C)C)n1	–	–	–	–	-5.42	–	–	–	–
C[C@]12CCC[C@H](O1)c1c(cc3c(c1O)C(=O)c1c(O)cc(O)cc1C3=O)O2	–	–	–	–	-7.6	–	0.64	–	–
O=C(Nc1ccncc1)c1cncc(Br)c1	–	–	–	–	-5.45	–	–	–	–
COc1ccc(OCC(=O)N/N=C(\C)CC(=O)Nc2cccc([N+](=O)[O-])c2)cc1	–	–	–	–	-11	–	–	–	–
CC1Cc2ccccc2N1C(=O)c1ccc(N2CCCCC2)c([N+](=O)[O-])c1 (stereo not given)	–	–	–	–	-11	–	–	–	–
O=C(COC(=O)/C=C/c1ccc([N+](=O)[O-])cc1)NCc1ccccc1	–	–	–	–	–	·	·	·	·
Cc1c(CCC(=O)NCCCn2ccnc2)c(=O)oc2cc3oc4c(c3cc12)CCCC4	–	–	–	–	–	·	·	·	·
O=C(Nc1ccc(N2C(=O)C3C4C=CC(C4)C3C2=O)cc1)Nc1nncs1 (stereo not given)	–	–	–	–	-4.6	–	–	–	–
O=C(Nc1nnc(C2CC2)s1)c1ccc(Cl)c(S(=O)(=O)N2CCc3ccccc3C2)c1	–	–	–	–	-6.4	63%	–	–	–
COC(=O)c1ccc(Oc2ccc(S(=O)(=O)N3CCCCC3)cc2N)cc1	–	–	–	–	-4.9	–	–	–	–
Cc1ccc(C(=O)Nc2cccc(NC(=O)CN3CCCCC3)c2)cc1	–	–	–	–	–	·	·	·	·
CCN(CC(=O)Nc1c(F)cccc1F)C(=O)C1CCN(c2ncnc3sc(C)c(C)c23)CC1	–	–	–	–	-8.2	–	–	–	–
CCN(C(=O)COc1ncnc2ccc(Br)cc12)C1CCS(=O)(=O)C1 (stereo not given)	–	–	–	–	-5.7	–	–	–	–
COc1cccc(/C=C/C(=O)c2ccc3c(c2)OCCO3)c1OC	–	–	–	–	–	·	·	·	·
CC(=O)NC1CC2CCCC(C1)N2S(=O)(=O)c1ccccc1 (stereo not given)	–	–	–	–	-8.8	–	–	–	–
O=C(CSCc1ccccc1)Nc1ccc2c(c1)OCO2	–	–	–	–	–	·	·	·	·
CC1CCN(CCCCOc2ccccc2Br)CC1	–	–	–	–	–	·	·	·	·
CCOc1ccc(OCCCC(=O)N(C)CC(=O)Nc2ccc(N3CCOCC3)cc2)cc1	–	–	–	–	–	·	·	·	·
C(#Cc1ccccc1)CN1CCCCC1	–	–	–	–	–	·	·	·	·
SMILES	MrgX1 PAM	MrgX1 agonist	RGS4 inh	RGS4 pot	MrgX1 antagonist	MrgX1 ant reconf	HEK293 Ca flux	HEK293 Ca counter	HEK293 Ca cntr2
CCCCN(C(=O)CCCSc1nc2ccccc2[nH]1)c1c(N)n(Cc2ccccc2)c(=O)[nH]c1=O	–	–	–	–	–	·	·	·	·
COc1ccccc1NC(=O)CCC(=O)OCc1ccc(Cl)cc1	–	–	–	–	-4.8	–	–	–	–
CCN(C(=O)c1ccc(S(=O)(=O)N2CCC(C)CC2)cc1)C1CCS(=O)(=O)C1 (stereo not given)	–	–	–	–	-4.6	–	–	–	–
Cc1ccc(C(=O)NC2CC3CCC(C2)N3Cc2ccco2)cc1 (stereo not given)	–	–	–	–	-7.8	–	–	–	–
CCC(=O)N1CCc2cc(S(=O)(=O)NC(Cc3ccccc3)C(=O)O)ccc21 (stereo not given)	–	–	–	–	–	·	·	·	·
CN(CCCOc1ccccc1F)Cc1ccccc1	–	–	–	–	–	·	·	·	·
CCc1nc(SCC(=O)NC2CCCC2)c2oc3ccccc3c2n1	–	–	–	–	–	·	·	·	·
CC(C)(CNC(=O)c1cc2ccccc2o1)N1CCOCC1	–	–	–	–	-4.5	–	–	–	–
CCOC(=O)C1CCN(S(=O)(=O)c2ccc3oc(=O)ccc3c2)CC1	–	–	–	–	–	·	·	·	·
CCc1ccc(NC(=O)C2C3/C=C\CCCCC32)cc1 (stereo not given)	–	–	–	–	–	·	·	·	·
Cc1cc(S(=O)(=O)Nc2ccc(C(=O)N3CCN(c4ccccc4O)CC3)cc2)ccc1F	–	–	–	–	-4.7	82%	–	–	–
CN(Cc1nccs1)C(=O)C1CCC(=O)N(CCCc2ccccc2)C1 (stereo not given)	·	·	–	–	·	·	·	·	·
Cn1nc(C(=O)N2CCCCC2)c2c1-c1ccccc1S(=O)(=O)C2	–	–	–	–	–	·	·	·	·
CC1(C(=O)N/N=C/c2ccccc2)CC1(Cl)Cl (stereo not given)	–	–	–	–	–	·	·	·	·
Cc1ccc(Nc2nnc(SCC(=O)c3ccc(O)cc3O)s2)cc1	–	–	–	–	–	·	·	·	·
Brc1ccc(-c2ccc(/C=N/Nc3nc(N4CCOCC4)nc(N4CCOCC4)n3)o2)cc1	–	–	–	–	–	·	·	·	·
CC(C)N(Cc1nccn1C)C(=O)CC1C(=O)NCCN1Cc1ccc(F)c(F)c1 (stereo not given)	–	–	–	–	-6.5	72%	–	–	–
